Measurements taken from ChEMBL document CHEMBL4020802, “Fused bi-heteroaryl substituted hydantoin compounds as TACE inhibitors” (Bioorg Med Chem Lett, 2017).
pIC50, pKi: −log10 of the molar value.

Key:
[1] = molecular target: Disintegrin and metalloproteinase domain-containing protein 17 (Homo sapiens, UniProt P78536); experiment: Inhibition of catalytic domain TACE (unknown origin) by FRET assay
[2] = tested on: Blood; experiment: Antiinflammatory activity in human whole blood assessed as inhibition of LPS-induced TNF-alpha release preincubated for 1 hr followed by LPS addition after 3.5 hrs by ELISA method; format: functional
[3] = AUC in rat; format: ADME; set-up: concentration or dose not given beside the values; conditions: in vivo
[4] = AUC in dog at 2 mg/kg, po; format: ADME, organism-based, Canis lupus familiaris; conditions: in vivo
How it was run: (§1)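 Oral dosing of rats, dogs and monkeys, with compounds given as Na+ or HCl salts in a 0.4% HPMC formulation. Doses were 10 mg/kg in rat, 2 or 3 mg/kg in dog, and 3 or 10 mg/kg in monkey. Plasma exposure was reported as AUC in µM·h, and oral bioavailability as F%.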

[5] = AUC in monkey at 3 mg/kg, po; format: ADME, organism-based, Macaca mulatta; conditions: rhesus monkey, in vivo; how it was run: as §1
[6] = Oral bioavailability in rat at 10 mg/kg; format: ADME, organism-based; conditions: in vivo; how it was run: as §1
[7] = AUC in rat at 10 mg/kg, po; format: ADME, organism-based; conditions: in vivo; how it was run: as §1
[8] = Permeability from apical side to basolateral side in human Caco2 cells; format: ADME, cell-based; conditions: Caco-2, read-out: permeability
[9] = Oral bioavailability in dog at 3 mg/kg; format: ADME, organism-based, Canis lupus familiaris; conditions: in vivo; how it was run: as §1
[10] = Clearance in rat at 3 mg/kg, iv; format: ADME, organism-based; conditions: in vivo
[11] = Clearance in monkey at 1 mg/kg, iv; format: ADME, organism-based, Macaca mulatta; conditions: rhesus monkey, in vivo
[12] = AUC in monkey at 10 mg/kg, po; format: ADME, organism-based, Macaca mulatta; conditions: rhesus monkey, in vivo; how it was run: as §1
[13] = AUC in dog at 3 mg/kg, po; format: ADME, organism-based, Canis lupus familiaris; conditions: in vivo; how it was run: as §1
[14] = Clearance in dog at 0.5 mg/kg, iv; format: ADME, organism-based, Canis lupus familiaris; conditions: in vivo
[15] = Oral bioavailability in monkey at 10 mg/kg; format: ADME, organism-based, Macaca mulatta; conditions: rhesus monkey, in vivo; how it was run: as §1
[16] = molecular target: 72 kDa type IV collagenase (Homo sapiens, UniProt P08253); experiment: Inhibition of MMP2 (unknown origin)
Sequence of 72 kDa type IV collagenase (P08253 whole entry): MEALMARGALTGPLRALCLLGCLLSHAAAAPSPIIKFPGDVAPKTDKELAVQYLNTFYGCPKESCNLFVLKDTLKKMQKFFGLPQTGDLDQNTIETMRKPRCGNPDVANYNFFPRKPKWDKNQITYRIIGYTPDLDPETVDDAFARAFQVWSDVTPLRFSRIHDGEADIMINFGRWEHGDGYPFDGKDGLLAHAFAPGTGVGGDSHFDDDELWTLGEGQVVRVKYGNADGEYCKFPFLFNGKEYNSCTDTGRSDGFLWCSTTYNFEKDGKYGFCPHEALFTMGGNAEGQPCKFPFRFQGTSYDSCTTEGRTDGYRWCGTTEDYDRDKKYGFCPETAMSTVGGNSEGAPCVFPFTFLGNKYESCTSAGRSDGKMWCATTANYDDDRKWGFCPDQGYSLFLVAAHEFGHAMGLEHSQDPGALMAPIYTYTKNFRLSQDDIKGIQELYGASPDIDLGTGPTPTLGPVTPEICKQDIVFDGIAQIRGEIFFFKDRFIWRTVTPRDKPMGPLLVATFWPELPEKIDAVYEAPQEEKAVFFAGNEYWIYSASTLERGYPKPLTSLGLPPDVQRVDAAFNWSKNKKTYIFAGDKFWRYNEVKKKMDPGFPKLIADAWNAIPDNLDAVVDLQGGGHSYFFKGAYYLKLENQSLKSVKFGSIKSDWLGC

[17] = molecular target: T1, Interstitial collagenase (Homo sapiens, UniProt P03956); experiment: Inhibition of MMP1 (unknown origin)
T1 sequence (P03956 whole entry): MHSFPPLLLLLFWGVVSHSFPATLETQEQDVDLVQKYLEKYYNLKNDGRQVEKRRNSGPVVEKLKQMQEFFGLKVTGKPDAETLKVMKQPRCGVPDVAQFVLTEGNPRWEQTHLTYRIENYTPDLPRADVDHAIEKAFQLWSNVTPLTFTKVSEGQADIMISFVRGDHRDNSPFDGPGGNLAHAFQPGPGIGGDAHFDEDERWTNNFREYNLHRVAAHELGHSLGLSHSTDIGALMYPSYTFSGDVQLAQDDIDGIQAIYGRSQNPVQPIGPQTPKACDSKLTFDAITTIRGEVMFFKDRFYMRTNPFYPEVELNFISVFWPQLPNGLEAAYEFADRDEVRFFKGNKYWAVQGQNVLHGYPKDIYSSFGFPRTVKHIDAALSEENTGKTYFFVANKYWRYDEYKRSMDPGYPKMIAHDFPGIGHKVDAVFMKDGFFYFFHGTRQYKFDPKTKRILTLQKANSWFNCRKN

[18] = molecular target: T2, Disintegrin and metalloproteinase domain-containing protein 10 (Homo sapiens, UniProt O14672); experiment: Inhibition of ADAM10 (unknown origin)
T2 sequence (O14672 whole entry): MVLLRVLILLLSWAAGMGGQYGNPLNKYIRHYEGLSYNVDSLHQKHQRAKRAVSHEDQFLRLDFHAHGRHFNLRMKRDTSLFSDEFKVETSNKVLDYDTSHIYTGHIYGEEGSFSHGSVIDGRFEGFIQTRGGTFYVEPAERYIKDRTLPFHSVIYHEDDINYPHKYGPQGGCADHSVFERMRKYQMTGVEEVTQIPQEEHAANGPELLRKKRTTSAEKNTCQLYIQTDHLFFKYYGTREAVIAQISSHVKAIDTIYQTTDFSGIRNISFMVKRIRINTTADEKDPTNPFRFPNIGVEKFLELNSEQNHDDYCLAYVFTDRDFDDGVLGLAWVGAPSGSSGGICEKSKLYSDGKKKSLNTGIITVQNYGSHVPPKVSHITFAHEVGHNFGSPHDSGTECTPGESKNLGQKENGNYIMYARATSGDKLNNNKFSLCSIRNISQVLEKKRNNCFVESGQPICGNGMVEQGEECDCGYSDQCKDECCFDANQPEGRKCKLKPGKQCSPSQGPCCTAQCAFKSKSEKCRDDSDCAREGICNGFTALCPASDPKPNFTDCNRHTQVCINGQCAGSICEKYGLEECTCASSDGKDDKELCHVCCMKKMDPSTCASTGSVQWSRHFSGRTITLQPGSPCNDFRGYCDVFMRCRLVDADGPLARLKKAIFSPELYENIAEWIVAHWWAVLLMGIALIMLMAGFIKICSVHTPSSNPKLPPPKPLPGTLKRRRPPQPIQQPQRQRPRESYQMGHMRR

[19] = molecular target: Collagenase 3 (Homo sapiens, UniProt P45452); experiment: Inhibition of MMP13 (unknown origin)
[20] = molecular target: T3, Matrilysin (Homo sapiens, UniProt P09237); experiment: Inhibition of MMP7 (unknown origin)
T3 sequence (P09237 whole entry): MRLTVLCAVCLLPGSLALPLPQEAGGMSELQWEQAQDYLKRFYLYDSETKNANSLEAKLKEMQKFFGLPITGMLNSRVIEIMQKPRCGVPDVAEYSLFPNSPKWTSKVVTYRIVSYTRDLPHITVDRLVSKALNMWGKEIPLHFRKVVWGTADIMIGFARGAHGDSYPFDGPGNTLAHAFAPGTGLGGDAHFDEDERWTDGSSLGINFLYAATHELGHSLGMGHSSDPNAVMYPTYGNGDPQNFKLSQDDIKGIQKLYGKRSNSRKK

[21] = molecular target: Matrix metalloproteinase-9 (Homo sapiens, UniProt P14780); experiment: Inhibition of MMP9 (unknown origin)
Sequence of Matrix metalloproteinase-9 (P14780 whole entry): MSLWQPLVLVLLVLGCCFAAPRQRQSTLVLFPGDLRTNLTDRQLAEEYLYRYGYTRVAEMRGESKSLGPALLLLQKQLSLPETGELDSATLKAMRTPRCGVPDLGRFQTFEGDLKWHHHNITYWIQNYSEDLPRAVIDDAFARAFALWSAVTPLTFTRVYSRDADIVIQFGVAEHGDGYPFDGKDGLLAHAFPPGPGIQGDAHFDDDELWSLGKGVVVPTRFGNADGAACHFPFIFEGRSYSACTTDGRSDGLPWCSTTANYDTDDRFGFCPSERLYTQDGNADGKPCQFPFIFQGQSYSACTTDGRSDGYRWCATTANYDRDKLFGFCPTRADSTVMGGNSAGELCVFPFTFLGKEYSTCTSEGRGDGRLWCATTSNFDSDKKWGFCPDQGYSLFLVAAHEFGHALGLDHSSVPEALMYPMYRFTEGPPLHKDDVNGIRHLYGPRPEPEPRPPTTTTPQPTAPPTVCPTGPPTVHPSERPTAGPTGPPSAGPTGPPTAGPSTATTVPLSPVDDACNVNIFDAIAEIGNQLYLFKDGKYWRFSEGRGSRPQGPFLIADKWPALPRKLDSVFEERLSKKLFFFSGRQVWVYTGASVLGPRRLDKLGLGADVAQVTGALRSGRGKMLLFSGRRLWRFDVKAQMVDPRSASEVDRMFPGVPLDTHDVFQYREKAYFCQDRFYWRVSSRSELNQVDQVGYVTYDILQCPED

[22] = molecular target: Stromelysin-1 (Homo sapiens, UniProt P08254); experiment: Inhibition of MMP3 (unknown origin)
Sequence of Stromelysin-1 (P08254 whole entry): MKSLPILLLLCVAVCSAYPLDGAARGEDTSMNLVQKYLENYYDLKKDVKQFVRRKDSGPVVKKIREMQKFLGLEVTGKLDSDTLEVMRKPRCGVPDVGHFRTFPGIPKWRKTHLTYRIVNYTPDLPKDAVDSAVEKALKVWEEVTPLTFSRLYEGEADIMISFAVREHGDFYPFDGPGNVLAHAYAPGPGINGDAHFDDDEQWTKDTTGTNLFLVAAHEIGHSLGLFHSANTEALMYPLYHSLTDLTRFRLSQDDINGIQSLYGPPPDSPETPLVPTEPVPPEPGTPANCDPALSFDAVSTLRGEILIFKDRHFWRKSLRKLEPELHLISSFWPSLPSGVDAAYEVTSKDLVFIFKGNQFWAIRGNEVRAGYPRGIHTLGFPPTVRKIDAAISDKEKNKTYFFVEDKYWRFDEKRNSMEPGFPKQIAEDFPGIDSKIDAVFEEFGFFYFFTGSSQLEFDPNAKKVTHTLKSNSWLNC

[23] = molecular target: Matrix metalloproteinase-14 (Homo sapiens, UniProt P50281); experiment: Inhibition of MMP14 (unknown origin)
[24] = Oral bioavailability in monkey at 3 mg/kg; format: ADME, organism-based, Macaca mulatta; conditions: rhesus monkey, in vivo; how it was run: as §1

Sequence of Disintegrin and metalloproteinase domain-containing protein 17 (P78536 whole entry, the tested form may be a part): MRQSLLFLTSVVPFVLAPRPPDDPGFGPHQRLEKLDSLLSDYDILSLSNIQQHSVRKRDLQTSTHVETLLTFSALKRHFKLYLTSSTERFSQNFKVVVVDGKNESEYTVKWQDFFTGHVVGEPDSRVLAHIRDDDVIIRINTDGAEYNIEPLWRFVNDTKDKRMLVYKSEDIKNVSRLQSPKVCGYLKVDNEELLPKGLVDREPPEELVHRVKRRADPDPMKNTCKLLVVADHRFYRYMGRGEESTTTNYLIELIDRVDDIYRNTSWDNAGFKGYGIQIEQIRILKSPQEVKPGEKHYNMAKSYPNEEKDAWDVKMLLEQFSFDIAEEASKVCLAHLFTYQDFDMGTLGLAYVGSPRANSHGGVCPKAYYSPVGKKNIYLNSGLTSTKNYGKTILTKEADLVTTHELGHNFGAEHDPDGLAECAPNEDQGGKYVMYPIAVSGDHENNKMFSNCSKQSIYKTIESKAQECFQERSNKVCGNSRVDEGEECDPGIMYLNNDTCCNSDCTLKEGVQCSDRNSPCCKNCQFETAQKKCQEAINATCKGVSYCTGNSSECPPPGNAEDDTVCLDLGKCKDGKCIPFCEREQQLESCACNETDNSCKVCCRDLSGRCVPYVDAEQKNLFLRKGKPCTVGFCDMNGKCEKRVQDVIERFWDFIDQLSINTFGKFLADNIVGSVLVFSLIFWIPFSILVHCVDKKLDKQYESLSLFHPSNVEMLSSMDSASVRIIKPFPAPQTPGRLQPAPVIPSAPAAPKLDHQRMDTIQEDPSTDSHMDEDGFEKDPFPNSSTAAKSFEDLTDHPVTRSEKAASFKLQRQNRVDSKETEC

pKi [1]	pIC50 [2]	AUC [3] [µM·h]	SMILES	also measured
8.44	5.53	–	COc1ccc2c(c1)C(=O)N(C[C@@]1(c3cc4ncccc4[nH]3)NC(=O)NC1=O)C2	–
9.70	6.60	–	COc1ccc2c(c1)C(=O)N(C[C@@]1(c3cc4c(O)nccc4o3)NC(=O)NC1=O)C2	–
8.70	5.96	2.7	COc1ccc2c(c1)C(=O)N(C[C@@]1(c3cc4cncc(F)c4o3)NC(=O)NC1=O)C2	–
9.30	6.73	0.4	COc1ccc2c(c1)C(=O)N(C[C@@]1(c3cc4nc(N)ccc4o3)NC(=O)NC1=O)C2	–
9.00	–	0.06	COc1ccc2c(c1)C(=O)N(C[C@@]1(c3cc4nc(N(c5cn[nH]c5)C5CCN(C)CC5)ccc4o3)NC(=O)NC1=O)C2	Papp A→B [8]: 0.1 ×10⁻⁶ cm/s
9.40	7.03	–	COc1ccc2c(c1)C(=O)N(C[C@@]1(c3cc4nc(N(c5cn[nH]c5)C5CCNCC5)ccc4o3)NC(=O)NC1=O)C2	Papp A→B [8]: 0.22 ×10⁻⁶ cm/s
9.40	–	3.2	COc1ccc2c(c1F)C(=O)N(C[C@@]1(c3cc4nc(N5CC(=O)NC5=O)c(F)cc4o3)NC(=O)NC1=O)C2	–
9.05	–	–	CNC(=O)c1cnc2cc([C@]3(CN4Cc5ccc(OC)cc5C4=O)NC(=O)NC3=O)oc2c1	–
–	6.51	–	COc1ccc2c(c1F)C(=O)N(C[C@@]1(c3cc4nc(C)c(-c5ccc(N)nc5)cc4o3)NC(=O)NC1=O)C2	–
8.85	5.83	–	COc1ccc2c(c1)C(=O)N(C[C@@]1(c3cn4ccccc4n3)NC(=O)NC1=O)C2	–
9.52	5.64	0.2	COc1ccc2c(c1)C(=O)N(C[C@@]1(c3cc4ccccc4o3)NC(=O)NC1=O)C2	–

The remaining lines, values behind:

SMILES	pKi [1]	pIC50 [2]	AUC [3] [µM·h]	also measured
COc1ccc2c(c1)C(=O)N(C[C@@]1(c3cc4c(C)nc(C)cc4o3)NC(=O)NC1=O)C2	9.30	6.17	4.2	–
COc1ccc2c(c1)C(=O)N(C[C@@]1(c3cc4c(-c5cn[nH]c5)nccc4o3)NC(=O)NC1=O)C2	9.70	6.82	–	–
COc1ccc2c(c1)C(=O)N(C[C@@]1(c3cn4ccsc4n3)NC(=O)NC1=O)C2	8.89	6.27	2.2	–
COc1ccc2c(c1)C(=O)N(C[C@@]1(c3cc4cccnc4o3)NC(=O)NC1=O)C2	9.15	6.23	34	–
COc1ccc2c(c1)C(=O)N(C[C@@]1(c3cc4cncnc4o3)NC(=O)NC1=O)C2	8.80	6.11	2.2	–
COc1ccc2c(c1F)C(=O)N(C[C@@]1(c3cc4cnc(C)cc4o3)NC(=O)NC1=O)C2	9.40	6.68	26.3	AUC [4]: 13.5 µM·h; AUC [5]: 1.5 µM·h; bioavailability [6]: 11%; AUC [7]: 13.4 µM·h
COc1ccc2c(c1)C(=O)N(C[C@@]1(c3cc4c(C(F)(F)F)nccc4o3)NC(=O)NC1=O)C2	9.40	5.97	–	–
COc1ccc2c(c1)C(=O)N(C[C@@]1(c3cc4cnc(C)cc4o3)NC(=O)NC1=O)C2	9.40	6.46	19.1	Papp A→B [8]: 2.05 ×10⁻⁶ cm/s
COc1ccc2c(c1)C(=O)N(C[C@@]1(c3cc4ncccc4o3)NC(=O)NC1=O)C2	9.30	6.54	27	bioavailability [6]: 35%; bioavailability [9]: 82%; clearance [10]: 15 mL/min/kg; clearance [11]: 11 mL/min/kg; AUC [12]: 22 µM·h; AUC [13]: 41 µM·h; clearance [14]: 3 mL/min/kg; AUC [7]: 10 µM·h; Papp A→B [8]: 1.2 ×10⁻⁶ cm/s; bioavailability [15]: 46%
COc1ccc2c(c1)C(=O)N(C[C@@]1(c3cc4cnc(N5CCNC5=O)cc4o3)NC(=O)NC1=O)C2	8.74	6.68	1.2	–
COc1ccc2c(c1F)C(=O)N(C[C@@]1(c3cc4nc(N5CCC(N(C)C)CC5)ccc4o3)NC(=O)NC1=O)C2	–	7.12	0.04	–
COc1ccc2c(c1F)C(=O)N(C[C@@]1(c3cc4nc(N5CCNC(=O)C5)ccc4o3)NC(=O)NC1=O)C2	9.22	–	0.1	–
COc1ccc2c(c1)C(=O)N(C[C@@]1(c3cn4cccnc4n3)NC(=O)NC1=O)C2	8.72	6.15	3.2	–
COc1ccc2c(c1)C(=O)N(C[C@@]1(c3cc4c(C#N)nccc4o3)NC(=O)NC1=O)C2	9.15	5.91	0.5	–
COc1ccc2c(c1)C(=O)N(C[C@@]1(c3cc4c(N5CCNCC5)nccc4o3)NC(=O)NC1=O)C2	8.60	6.64	–	–
COc1ccc2c(c1)C(=O)N(C[C@@]1(C#Cc3cccnc3)NC(=O)NC1=O)C2	–	–	–	Papp A→B [8]: 1.6 ×10⁻⁶ cm/s
COc1ccc2c(c1)C(=O)N(C[C@@]1(c3cc4nc(-c5cn[nH]c5)ccc4o3)NC(=O)NC1=O)C2	9.30	7.00	0.1	–
COc1ccc2c(c1)C(=O)N(C[C@@]1(c3cc4cnc(C(F)(F)F)cc4o3)NC(=O)NC1=O)C2	9.30	5.79	19.3	–
COc1ccc2c(c1)C(=O)N(C[C@@]1(c3cc4cncc(N)c4o3)NC(=O)NC1=O)C2	9.40	6.51	0.1	–
COc1ccc2c(c1)C(=O)N(C[C@@]1(c3cc4nc(-n5cccn5)ccc4o3)NC(=O)NC1=O)C2	9.40	5.86	21	–
COc1ccc2c(c1)C(=O)N(C[C@@]1(c3cc4cnccc4o3)NC(=O)NC1=O)C2	9.15	6.57	13	pIC50 [16]: 6.27; AUC [5]: 10 µM·h; pIC50 [17]: 5.33; pKi [18]: 6.84; bioavailability [6]: 58%; bioavailability [9]: 98%; clearance [10]: 23 mL/min/kg; pIC50 [19]: 6.16; clearance [11]: 7 mL/min/kg; AUC [13]: 52 µM·h; pIC50 [20]: < 4.40; pIC50 [21]: 5.75; pIC50 [22]: 5.26; clearance [14]: 3 mL/min/kg; AUC [7]: 11 µM·h; pIC50 [23]: 6.62; Papp A→B [8]: 1.5 ×10⁻⁶ cm/s; bioavailability [24]: 19%
COc1ccc2c(c1)C(=O)N(C[C@@]1(c3cc4cncc(C)c4o3)NC(=O)NC1=O)C2	9.30	6.12	8.7	–
